In ChEMBL document CHEMBL1156927, “New pterocarpanquinones: synthesis, antineoplasic activity on cultured human malignant cell lines and TNF-alpha modulation in human PBMC cells” (Bioorg Med Chem, 2010):
One block for each molecule: values may come before it. Active and inactive are the calls of the source. No cut-off for these calls is given here.

How the values were obtained:
HL-60 = assay: Growth inhibition of human HL60 cells after 72 hrs by MTT assay; assay type: functional, cell-based; conditions: HL-60, 72 h
How it was run: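 2 × 10⁴ cells/mL seeded in drug-free medium or medium with a range of compound concentrations, 72 h at 37 °C, 5% CO₂. MTT read-out: 3 h incubation, formazan dissolved in DMSO, A490. IC50 = concentration inhibiting growth by 50%. Mean of three independent experiments, triplicate wells.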

K562 = assay: Growth inhibition of human K562 cells after 24 to 72 hrs by MTT assay; assay type: functional, cell-based
How it was run: (§1)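 Leukemic lines in medium with 50 µM β-mercaptoethanol, 25 mM Hepes pH 7.4, antibiotics and 10% heat-inactivated FCS (Daudi 20% FCS; Lucena-1 kept with 60 nM vincristine to maintain MDR phenotype). Cells exposed to compound for 24, 48 or 72 h. Viability by MTT: 3 h at 37 °C, DMSO solubilisation, absorbance at 490 nm.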

Daudi = assay: Growth inhibition of human Daudi cells after 24 to 72 hrs by MTT assay; assay type: functional, cell-based; how it was run: as §1
PBMC [1] = assay: Growth inhibition of phytohemagglutinin-activated human PBMC cells after 24 to 72 hrs by MTT assay; assay type: cell-based
[2] = Growth inhibition of human K562-Lucena 1 cells after 24 to 72 hrs by MTT assay; assay type: functional; how it was run: as §1
A549 = assay: Growth inhibition of human A549 cells after 72 hrs by MTT assay; assay type: functional, cell-based; conditions: A549, 72 h
How it was run: (§2)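 Adherent lung cancer cells allowed to attach 24 h, then exposed to compound. 2 × 10⁴ cells/mL in drug-free or compound-containing medium, 72 h at 37 °C, 5% CO₂. MTT added, 3 h at 37 °C, formazan dissolved in DMSO, absorbance at 490 nm. IC50 from three independent experiments, each concentration in triplicate.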

PBMC [3] = assay: Antiinflammatory activity in human PBMC assessed inhibition of LPS-stimulated TNFalpha production at 100 uM after 2 hrs by ELISA; assay type: functional
How it was run: (§3)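 PBMC at 10⁶ cells/mL stimulated with 2 µg/mL E. coli 055:B5 LPS for 2 h at 37 °C, 5% CO₂, co-incubated with vehicle (0.5% DMSO in RPMI 1640) or compound at several concentrations. TNF-α measured in supernatants. Three experiments, mean ± SEM.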

Raji = assay: Growth inhibition of human Raji cells after 24 to 72 hrs by MTT assay; assay type: functional, cell-based; how it was run: as §1
Jurkat = assay: Growth inhibition of human Jurkat cells after 24 to 72 hrs by MTT assay; assay type: functional, cell-based; how it was run: as §1
PBMC [4] = assay: Antiinflammatory activity in human PBMC assessed reduction of LPS-stimulated TNFalpha production at 25 uM after 2 hrs by ELISA; assay type: functional, cell-based; how it was run: as §3
[5] = Growth inhibition of human GLC4 cells after 72 hrs by MTT assay; assay type: functional, cell-based; conditions: GLC4, 72 h; how it was run: as §2
NCI-H460 = assay: Growth inhibition of human H460 cells after 72 hrs by MTT assay; assay type: functional, cell-based; conditions: NCI-H460, 72 h; how it was run: as §2
[6] = Toxicity in LPS-stimulated human PBMC cells assessed as cell viability at 100 uM; assay type: cell-based

SMILES: O=C1C2=C(OC[C@@H]3c4cc5c(cc4O[C@H]23)OCO5)C(=O)c2c1ccc(O)c2O
IC50 (HL-60): 2.1 µM
IC50 (K562): 2.95 µM

SMILES: O=C1C2=C(C(=O)c3ccccc31)[C@H]1Oc3ccc([N+](=O)[O-])cc3[C@H]1CO2 (racemic)
IC50 (HL-60): 0.4 µM
IC50 (K562): 3.48 µM

SMILES: O=C1C2=C(C(=O)c3ccccc31)[C@H]1Oc3ccc(Br)cc3[C@H]1CO2 (racemic)
IC50 (HL-60): 4.87 µM
IC50 (K562): 5.7 µM

SMILES: CO[C@@]12[C@H](COC(N)=O)C3=C(C(=O)C(C)=C(N)C3=O)N1C[C@@H]1N[C@@H]12 [MITOMYCIN]
IC50 (Daudi): 0.45 µM
IC50 (K562): 0.47 µM
IC50 (PBMC [1]): 4.03 µM
IC50 [2]: 2.75 µM

Now from value to molecule, other results behind:

IC50 (HL-60): 4.87 µM
IC50 (K562): 6.77 µM
SMILES: O=C1C2=C(C(=O)c3ccccc31)[C@H]1Oc3ccc(Cl)cc3[C@H]1CO2 (racemic)

IC50 (K562): 2.18 µM
SMILES: COc1cc2c(cc1O)[C@H]1COC3=C(C(=O)c4ccccc4C3=O)[C@H]1O2 (racemic)

IC50 (HL-60): 2 µM
IC50 (A549): 11.2 µM
IC50 (Daudi): 3.1 µM
IC50 (K562): 1.67 µM
IC50 (Raji): 3.32 µM
IC50 (Jurkat): 6.77 µM
IC50 (NCI-H460): 12.9 µM
SMILES: O=C1C2=C(C(=O)c3ccccc31)[C@H]1Oc3ccccc3[C@H]1CO2 [PTEROCARPANQUINONE]
inhibition at 100 µM (PBMC [3]): 100%
IC50 (PBMC [1]): > 20 µM
IC50 [2]: 2.75 µM
inhibition (PBMC [4]): Active
IC50 [5]: 5.17 µM
viability at 100 µM [6]: > 70%
